From paper PMC4963206 (ChemMedChem, 2016)
Where “and” joins values, the source holds several entries; their conditions need not be identical. Equal values may be shown once.

Experiments:
Plasma protein binding = format: in vitro ADME; details: CD-1 mice plasma, dialysis 6 hours, 37°C
In short: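 Plasma protein isolated from CD-1 mice was spiked with the test compound and dialysed against PBS for 6 hours at 37°C under 5% CO₂. Plasma and buffer compartments were both analysed to give the percentage of free compound. Ketoconazole was the positive control.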

[1] = 19F NMR monitoring of reaction with glutathione; format: physicochemical; details: 100 μM, 10 equivalents of glutathione, 37 °C, 15 hours
In short: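 Samples were in 100 mM HEPES pH 7.2, 150 mM NaCl, with 10% […] and 1% DMSO final. Test compound at 100 μM was incubated with 10 equivalents of glutathione for 15 hours at 37°C. ¹⁹F NMR spectra were recorded at 37°C on a 600 MHz spectrometer with a room-temperature H(F)CN probe.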

AR230^R cells = test: Phenotypic screening / cytotoxicity in TKI-resistant CML cell line AR230^R; format: cell-based
STAT3 [2] = molecular target: T1, STAT3 (Homo sapiens, UniProt P40763); test: 19F NMR examination of binding to STAT3; details: 100 μM compound with STAT3, 37 °C, 1 hour
[3] = In vivo bioavailability / plasma pharmacokinetics, IP injection; set-up: species or system CD-1 mice
In short: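 CD-1 mice received 20 mg/kg IP in 10% DMA, 65% PEG 400, 25% saline. Parent compound in plasma was measured to give concentration–time profiles. In one study, a cohort of 3 mice was sampled at 15, 30, 60, 90, 180 and 360 min post-dose, and plasma was analysed for parent compound by LC-MS.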

AR230 cells = test: Phenotypic screening / cytotoxicity in CML cell line AR230; format: cell-based; details: read-out: IC50 AR230
[4] = tested on: pSTAT3 / STAT3 in AR230^R cells; format: cell-based; details: 10 μM, 2 hours pre-treatment, IL-6 and IFN stimulation
STAT1 = molecular target: T2, STAT1 (Homo sapiens, UniProt P42224); test: Competitive fluorescence polarization; format: binding
T2 sequence (P42224 1-750): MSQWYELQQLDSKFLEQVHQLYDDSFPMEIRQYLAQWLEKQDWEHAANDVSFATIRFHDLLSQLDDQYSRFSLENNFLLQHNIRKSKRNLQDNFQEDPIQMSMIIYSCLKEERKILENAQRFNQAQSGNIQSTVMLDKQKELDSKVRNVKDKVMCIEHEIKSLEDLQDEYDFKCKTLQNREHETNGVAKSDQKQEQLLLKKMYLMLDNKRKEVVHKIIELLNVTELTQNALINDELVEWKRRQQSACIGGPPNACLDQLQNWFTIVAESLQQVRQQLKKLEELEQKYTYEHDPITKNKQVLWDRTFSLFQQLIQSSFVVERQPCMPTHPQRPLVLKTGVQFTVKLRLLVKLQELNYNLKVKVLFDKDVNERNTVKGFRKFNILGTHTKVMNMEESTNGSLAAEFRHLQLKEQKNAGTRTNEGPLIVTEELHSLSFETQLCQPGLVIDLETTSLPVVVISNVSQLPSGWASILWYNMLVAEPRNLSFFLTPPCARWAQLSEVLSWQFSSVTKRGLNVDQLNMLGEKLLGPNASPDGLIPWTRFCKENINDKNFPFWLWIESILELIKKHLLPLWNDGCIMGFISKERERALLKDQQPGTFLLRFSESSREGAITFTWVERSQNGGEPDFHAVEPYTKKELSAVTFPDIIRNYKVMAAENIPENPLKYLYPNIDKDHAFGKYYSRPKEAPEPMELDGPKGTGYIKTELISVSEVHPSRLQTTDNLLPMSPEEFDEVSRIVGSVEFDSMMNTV
In short: (§1)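 Competitive binding assay in which the test compound displaces a fluoresceinated peptide from the SH2 domain, read by fluorescence polarization. IC50 is reported with a 95% confidence interval, and Ki is reported alongside it.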

[5] = Metabolic stability in CD-1 mouse hepatocytes; format: in vitro ADME
In short: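 CD-1 mouse hepatocytes were incubated with the test compound for 120 min. Remaining parent compound was quantified by LC-MS/MS at regular time points to assess metabolic degradation.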

STAT3 [6] = molecular target: T1, STAT3; test: Competitive fluorescence polarization; format: binding
In short: as §1

T1 sequence (P40763 whole entry, species assumed): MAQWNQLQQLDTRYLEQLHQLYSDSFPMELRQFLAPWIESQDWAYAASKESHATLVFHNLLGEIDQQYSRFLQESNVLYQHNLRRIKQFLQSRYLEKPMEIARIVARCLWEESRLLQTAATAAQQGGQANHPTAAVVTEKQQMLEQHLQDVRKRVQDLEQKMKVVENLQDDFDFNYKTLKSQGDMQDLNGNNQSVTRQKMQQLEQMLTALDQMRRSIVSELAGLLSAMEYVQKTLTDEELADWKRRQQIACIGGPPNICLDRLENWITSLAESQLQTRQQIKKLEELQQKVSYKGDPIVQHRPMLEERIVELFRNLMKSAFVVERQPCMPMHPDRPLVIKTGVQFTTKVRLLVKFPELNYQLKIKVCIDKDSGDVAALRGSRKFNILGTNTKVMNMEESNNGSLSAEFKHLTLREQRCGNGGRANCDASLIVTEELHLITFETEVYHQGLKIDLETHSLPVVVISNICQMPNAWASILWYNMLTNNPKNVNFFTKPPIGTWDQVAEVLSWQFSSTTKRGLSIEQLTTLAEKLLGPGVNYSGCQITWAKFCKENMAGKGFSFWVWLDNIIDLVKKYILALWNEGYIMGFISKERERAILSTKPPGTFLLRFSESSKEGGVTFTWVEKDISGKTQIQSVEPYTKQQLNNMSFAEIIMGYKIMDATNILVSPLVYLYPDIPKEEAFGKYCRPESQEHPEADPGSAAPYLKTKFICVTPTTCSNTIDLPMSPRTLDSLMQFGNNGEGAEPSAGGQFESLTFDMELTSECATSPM

bound to mouse plasma proteins (Plasma protein binding): 99.7%
reaction with glutathione (19F NMR) [1]: inert to glutathione
mode of interaction with STAT3 (19F NMR, fluoride ion production) (STAT3 [2]): non-covalent
plasma concentration for the first 120 mins ([3]; CD-1 mice, IP 20 mg/kg): above 2000 ng/mL
half-life ([3]; male, CD-1, mouse, plasma, ip, 20 mg/kg): 1.42 h
Ki (STAT1): > 250 µM
fold more resistant to metabolism than SH-4-54 [5]: ~ 4 fold
IC50 (STAT3 [6]): 30 µM
Ki (STAT3 [6]; Ki STAT3, disruption of STAT3:IL-6R/gp130 peptide complex, FP): 15 µM and 15.3 µM
SMILES: CC(C)(C)c1ccc(CN(C(=O)CN(C2CC2)S(=O)(=O)c2c(F)c(F)cc(F)c2F)c2ccc(C(=O)O)cc2)cc1 [AM-1-124, 4-(N-(4-(tert-butyl)benzyl)-2-(N-cyclopropyl-2,3,5,6-tetrafluorophenylsulfonamido)acetamido)benzoic acid]
fold improvement in selectivity vs SH-4-54 (AR230^R cells): 5 fold
fold selectivity for AR230^R over AR230 cells (AR230^R cells): 5.6 fold
Fold Difference (AR230^R cells; Table 5, AR230 vs AR230^R): 5.6
IC50 (AR230^R cells; read-out: IC50 AR230^R): 4.8 µM
IC50 (AR230 cells): 26.9 µM
cytokine-induced pSTAT3 activation [4]: partially inhibited cytokine-induced pSTAT3 activation
nuclear STAT3 protein localization [4]: reduced the nuclear STAT3 protein localization
